According to PMC4743058 (Genes & Development, 2016):
Where a SMILES comes first, the peptide text is derived from it. The star is where a group is joined. Cbz = O=C(OCc1ccccc1)*

Tests used:
[1] = tested on: Lj-p53; assay: Lj-p53 degradation in p53/Mdm2 double-knockout cells; assay type: cell-based; details: 4 h before harvest, Western blot, lane 4
[2] = tested on: Hs-p53; assay: Hs-p53 degradation in p53/Mdm2 double-knockout cells; assay type: cell-based, human; expressed in mouse embryonic fibroblasts; details: 4 h before harvest, Western blot
[3] = tested on: Hs-p53–HDM2^Nterm; assay: In vitro pull-down of Hs-p53 by HDM2Nterm in presence of inhibitor; assay type: binding, human; details: in vitro translated proteins, inhibitor 30 min, Fig. 7A lanes 1–3
[4] = tested on: Hs-p53–Lj-Mdm2^Nterm; assay: In vitro pull-down of Hs-p53 by Lj-Mdm2Nterm in presence of inhibitor; assay type: binding, human p53; lamprey (Lethenteron japonicum) Mdm2; details: in vitro translated proteins, inhibitor 30 min, Fig. 7A lanes 4–6
[5] = tested on: Lj-p53–Lj-Mdm2^Nterm; assay: In vitro pull-down of Lj-p53 by Lj-Mdm2Nterm in presence of inhibitor; assay type: binding, lamprey (Lethenteron japonicum); details: Fig. 7A
Outline: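 Anti-HA antibody (1 µg per 10 µL Protein G beads, 1 h in PBST–3% BSA) captured in vitro translated HA-tagged Mdm2 N-terminal bait (30 min, rotating). Test compound was added at the required concentrations for 30 min, with DMSO as control. In vitro translated Flag-Lj-p53 was then added for 1 h. Beads were washed, and eluates were heated 5 min at 95°C, run on SDS-PAGE and immunoblotted with HRP anti-Flag.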

Molecule	block of Lj-Mdm2-mediated Lj-p53 reduction by proteasome inhibitor [1]	block of Lj-Mdm2-mediated Hs-p53 degradation by proteasome inhibitor [2]	block of binding of Hs-p53 to HDM2Nterm [3]	block of binding of Hs-p53 to Lj-Mdm2Nterm [4]	block of binding of Lj-p53 to Lj-Mdm2Nterm ([5]; in vitro translated proteins, inhibitor 30 min)	interaction with the p53-binding pocket in Lj-Mdm2Nterm ([5]; inferred from pull-down)
CC(C)C[C@@H](C=O)NC(=O)[C@H](CC(C)C)NC(=O)[C@H](CC(C)C)NC(=O)OCc1ccccc1 [MG132] (Cbz-Leu-Leu-Leu-aldehyde)	partially blocked	only partially blocked	–	–	–	–
Nutlin	–	–	could block the binding of Hs-p53 to HDM2^Nterm	not by Nutlin	not by Nutlin	interacts poorly, if at all
